Shown are actives, neighbours in structure and some others; about 1.1% of the full set was active somewhere.
eIF2B yeast act = GCN4-lacZ reporter reduction in eIF2B-epsilon mutant yeast, primary screen, S. cerevisiae, eIF2B-epsilon R284H, Beta-Glo luminescence. AID 688, 2007. inhibition, % at 25 µM (by protocol). 27,000 compounds, 0.91% hits;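 active = mutant luminescence inhibited past about 50% while wild type luminescence and mutant growth stay under set limits, limit read from the data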
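System: Yeast eIF2B-epsilon R284H mutant carrying GCN4–beta-galactosidase fusion | Read-out basis: Percent inhibition, luminescence and growth | Compound: 25 µM single dose | Times: 16 h at 30 °C exposure | Measured by: Luminescence and A595 | Buffer or medium: YPD medium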
Yeast tox = yeast growth toxicity, wild-type and mutant, primary screen, cytotoxicity control for eIF2B function restoration project, wild-type and eIF2Bepsilon R284H mutant, A595; S. cerevisiae wild-type growth, A595 turbidity, 16 h; growth inhibition, % at 25 µM (by protocol); 30,000 compounds, 0.3% hits;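 active = mutant and wild-type yeast strains alike exhibit over 30% growth inhibition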;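 note: 0% = untreated cell controls and 100% = YPD media blanks without cells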
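Incubation: 16 h growth with compound, 30 °C; Material: S. cerevisiae wild-type or eIF2Bepsilon-R284H mutant strain; Signal: turbidity measured as absorbance at 595 nm; Medium: YPD yeast growth medium; Measure: growth inhibition (%) versus cell controls and blanks; Doses: 25 µM single dose.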
Starred values were filed as active, the others as inactive; . = no result given.

SMILES	eIF2B yeast act	Yeast tox
CCOC(=O)C1C(=O)C(C(C)=O)C(=O)CC1CC(C)SCC (stereo not drawn)	12.6	18.1
Cc1sc2ncn(CC(=O)NCCCC(=O)N3CCN(c4ncccn4)CC3)c(=O)c2c1C	21.5	14.7
CCCCN(C(=O)Cn1nnc2ccccc21)C(C(=O)NCCOC)c1ccccc1 (stereo not drawn)	56.9*	7.2
CC(C)(Oc1ccc(Cl)cc1)C(=O)NCc1ccco1	21.9	28.6
O=S1(=O)C=C(Sc2nnc(-c3ccccc3)o2)c2ccccc21	81.8	76.2*
CCOC(=O)C(C)c1nc2ccccc2[nH]c1=O (stereo not drawn)	33.0	7.9
COc1cccc(NC(=O)CN(c2ccc(C)cc2)S(=O)(=O)c2c(C)nn(C)c2C)c1	53.0*	0.8
Cc1ccc(S(=O)(=O)/N=C(\CCl)N2CCOCC2)cc1	28.5	25.4
CCCCCOC(=O)Nc1nnc(CCC)s1	50.6*	0.7
CCOC(=O)C1=C(C)NC(SCc2cc(=O)[nH][nH]2)=C(C#N)C1c1cccs1 (stereo not drawn)	55.8*	-6.3
CCOC(=O)c1c(NC=O)sc2c1CCC2	7.7	8.6
Cc1ccc2nc(SCCC(=O)O)cc(C)c2c1	25.7	20.7
Cc1c(NC(=O)C(C)NCC2CCCO2)c(=O)n(-c2ccccc2)n1C (stereo not drawn)	22.7	-1.4
CCCCNC(=O)OC1CCS(=O)(=O)C1 (stereo not drawn)	55.2*	-15.0
Cc1cc(C)n(-c2cc(=O)n(C)c(=O)n2C)n1	50.8*	-3.1
COc1cccc(CNC(=O)CSCc2cnn(-c3ccccc3)c2-n2cccc2)c1	12.5	-52.0
O=C(NC1CCCC1)c1noc2c1CCCCC2	12.8	5.9
CC1(C)Cc2c(cnn2-c2ccccc2)-c2c1c1ccccc1n2CC(O)CBr (stereo not drawn)	3.0	38.9
Cc1ccc(-c2cnc(N)n2C)cc1C	9.3	18.2
COC(=O)c1cc(OC)c(OC)cc1NC(=O)c1ccc(C)o1	10.0	10.4
Cc1ccc2nc(-c3cccnc3)oc2c1	53.1*	-4.2
CCCCCCCCS(=O)c1sc2nc(C)cc(C)c2c1N (stereo not drawn)	.	7.2
CC(C)C(NC(=O)c1ccccc1)C(=O)NC1=NCCS1 (stereo not drawn)	52.3*	14.0
O=c1[nH]ncc(NCCCO)c1Cl	17.7	11.2
O=c1c(Cl)c(NCCCO)cnn1-c1nc2ccccc2[nH]1	55.8*	29.0
SMILES	eIF2B yeast act	Yeast tox
CN1C(=O)NC(c2ccccc2)C2=C1CN(CCc1ccccc1)C2=O (stereo not drawn)	-25.3	20.8
COC(=O)c1ccc(C(=O)OC)c(NC(=O)CN(c2ccc3c(c2)OCO3)S(C)(=O)=O)c1	.	-0.8
O=C1Nc2ccccc2/C1=N\c1sc2c(c1C(=O)Nc1ccccc1)CCCC2	17.9	5.9
COc1ccc(OCC(=O)Nc2ccc(N3CCOCC3)cc2)cc1	20.7	6.2
CC(NC(=O)c1ccco1)c1ccc2c(c1)OCCO2 (stereo not drawn)	16.4	-11.4
Cn1ccnc1Sc1nc2ccccc2nc1NS(=O)(=O)c1ccccc1	29.0	-6.3
CCOC(=O)C1(CC)NC(c2ccco2)C2C(=O)N(C)C(=O)C21 (stereo not drawn)	-20.9	17.9
C=CCOC(=O)C1=C(C)NC(SC)=C(C#N)C1c1cccs1 (stereo not drawn)	9.6	9.3
Brc1cnn(-c2nc(N3CCOCC3)nc(N3CCOCC3)n2)c1	51.6*	-17.6
Cn1c(=O)[nH]c(=O)c2c1nc(Br)n2Cc1ccccc1Cl	8.8	9.8
CCc1nc(NCCCCCO)c2nnn(Cc3ccccc3F)c2n1	.	33.1
Cc1cc(N2CCC(C)CC2)n2nc(C)c(-c3ccccc3)c2n1	11.6	9.6
Cc1ccc(-n2nc(C)c3c2OC(N)=C(C#N)C3c2ccccc2F)cc1 (stereo not drawn)	23.9	-2.5
Cc1ccc(NC2OC(CO)C(O)C(O)C2O)cc1 (stereo not drawn)	25.0	20.4
CCOc1ccc(C2C(C#N)=C(N)N3C(=C2C#N)Sc2ccccc23)cc1 (stereo not drawn)	53.5*	0.3
CC(C)(C)c1ccc(OCC(O)CSc2ncn[nH]2)cc1 (stereo not drawn)	.	7.3
COc1ccc(OCCOC(=O)c2ccc(-n3cnnn3)cc2)cc1	10.4	8.4
CCN1CCN(C(=O)Nc2ccccc2OC)CC1	18.3	-12.0
Cc1c(Cl)cccc1NC(=O)COc1ccc(S(=O)(=O)N2CCOCC2)cc1	.	-23.1
CCOc1ccc(S(=O)(=O)Nc2ccc(F)cc2)c(C)c1C	12.0	23.5
Cc1cc(=O)oc2ccc(OCC(=O)N3CCc4ccccc43)cc12	50.1*	5.5
Cc1cccc(C(=O)Nc2cccc(C(=O)N3CCOCC3)c2)c1	21.7	3.5
Cc1cc(C)n(C(=O)c2ccc(NC(=O)CC(C)C)cc2)n1	50.0*	-0.3
COc1ccc(CCn2c(C)c(C(C)=O)c3cc(OC(=O)c4ccco4)ccc32)cc1OC	-11.1	4.4
O=C(Nc1nc(-c2ccc(S(=O)(=O)N3CCCC3)cc2)cs1)c1cccs1	5.0	.
SMILES	eIF2B yeast act	Yeast tox
Nc1ccccc1N1CCN(C(=O)c2ccccc2)CC1	9.6	9.5
CCOC(=O)N1CCN(C(=O)c2ccc(NC(=O)CC)cc2)CC1	14.2	7.3
CCOC(=O)C1=C(O)/C(=C\c2ccc(CNC(=O)C(=O)Nc3ccccc3)o2)N=C1C	17.5	6.4
COc1ccc(OC)c(N/C(C)=C/C(=O)c2ccc(C)o2)c1	56.5*	-2.2
O=C1CC(N2CCN(c3nc4ccccc4s3)CC2)C(=O)N1Cc1cccs1 (stereo not drawn)	-26.3	72.9*
CCS(=O)(=O)N1CCC(C(=O)NCc2ccc(F)cc2Cl)CC1	-35.2	0.6
N#CC1=C(SCC(=O)c2ccc(Cl)cc2)NC2=C(C(=O)CCC2)C1c1ccco1 (stereo not drawn)	50.7*	5.2
O=C1CC(O)(C(F)F)Oc2ccc3ccccc3c21 (stereo not drawn)	52.7*	15.6
Cc1nn(-c2ccccc2)c2c1C(c1c(C)[nH]c(C#N)c1C)C(C#N)=C(N)O2 (stereo not drawn)	52.7*	-6.6
CCC(C)c1ccc(OCCCCN2CCOCC2)cc1 (stereo not drawn)	20.0	11.9
COc1ccc(Oc2c(-c3ccc(O)cc3O)n[nH]c2C)cc1	-1.3	5.7
COc1ccccc1-c1noc(CCC(=O)Nc2ccccc2Cl)n1	-22.1	-4.1
CCOC(=O)c1c(N)nn(C(C)=O)c1-c1ccccc1	53.8*	-2.9
Cc1ccc(C)c(Cn2c(C(=O)OC(C)C)cc3c2ccn3C)c1	0.8	-13.4
O=S(=O)(NCCc1ccccc1F)c1cccc(S(=O)(=O)N2CCOCC2)c1	-23.6	-5.5
Cc1ccc(N(Cc2ccccc2F)S(C)(=O)=O)cc1C	.	10.4
CCOC(=O)c1nn(-c2cccc(Cl)c2)c2nc(CC(C)C)c(C#N)c(=O)n12	50.2*	0.9
CCOC(=O)C1=C(C)NC(C)=C(C(=O)OCC)C1C(=O)OCC(=O)N1CCc2ccccc2C1	58.7*	0.2
CN(C)C(=O)Cn1nc(-c2ccccc2)c2ccccc2c1=O	10.5	.
COc1ccccc1/C=N/n1c(C)nnc1-n1nc(C)cc1C	16.9	7.3
COc1ccc(OC)c(NC(=O)Nc2ccc(Cl)cc2)c1	.	30.7
Cc1csc(NC(=O)c2cccn2C)n1	51.1*	-4.3
COc1ccccc1Nc1nc(C)cc(C)c1C(N)=O	52.1*	-12.2
Cc1cc2c(cc1C)CSC(c1ccc3ccccc3c1O)SC2	.	-35.9
COc1cccc(-c2nnc(-c3ccc(C(F)(F)F)cc3)o2)c1	-30.0	-2.6
O=C(NCCc1ccccc1)c1ccc(Cl)nc1	-8.7	30.0
O=C(CCSc1nnc(-c2ccco2)o1)Nc1ccc(Cl)cc1	57.5*	-32.0

High-throughput results as filed in PubChem BioAssay.
